Screening results (PubChem)
PG9 binder = binds the HIV-1 gp120 antibody PG9; TR-FRET gp120-PG9 antibody binding; inhibition, % at 6.7 µM; 0.43% of 360,000 active; AID 624416; in the data active = inhibition above about 8.5%
NR2E3 ag-1 = NR2E3 (human) agonism. 0.12% of 320,000 active. inhibition of corepressor binding, % at 4.78 µM. AID 2300. GST-NR2E3/biotin-RetCOR TR-FRET, 1536-well. Q9Y5X4;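 active = percent inhibition above the cutoff of mean plus 3 SD of all tested compounds, set per screening campaign, cut at about 20% in these data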;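 also: 0% = DMSO wells and 100% = biotin wells as full block of FRET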
Target sequence (Q9Y5X4 whole entry, looked up): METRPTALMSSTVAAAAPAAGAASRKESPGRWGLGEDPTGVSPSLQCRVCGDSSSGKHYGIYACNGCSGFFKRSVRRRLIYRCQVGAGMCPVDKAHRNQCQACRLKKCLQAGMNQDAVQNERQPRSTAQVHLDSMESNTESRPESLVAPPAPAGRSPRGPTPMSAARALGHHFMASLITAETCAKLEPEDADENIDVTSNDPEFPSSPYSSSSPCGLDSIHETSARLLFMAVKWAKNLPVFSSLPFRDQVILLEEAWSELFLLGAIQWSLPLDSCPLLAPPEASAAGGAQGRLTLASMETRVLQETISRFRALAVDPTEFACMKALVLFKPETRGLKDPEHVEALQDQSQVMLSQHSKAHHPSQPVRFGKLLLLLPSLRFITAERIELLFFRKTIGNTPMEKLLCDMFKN
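System: GST-tagged NR2E3 plus biotinylated RetCOR corepressor; Amount: 1.35 nM GST-tagged NR2E3 final; Dosing: single nominal compound dose of 4.8 µM; Schedule: 5 h incubation at 4 °C; Technique: TR-FRET with europium anti-GST and streptavidin-D2, 340 nm excitation; Controls: biotin wells as high control, 0.6% DMSO wells as low control.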
Rev-erbA mod = modulates human Rev-erb alpha binding to DNA | P20393 | activity, % at 10 µM | Rev-erbα–FITC-DNA binding, fluorescence polarization, 90 min | 0.79% of 370,000 active;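 active = activity above about 14%, limit read from the data; passing the limit was not always enough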;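 also: 0% = DMSO wells with 35 nM protein and 100% = DMSO wells with 750 nM protein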
GalR3 antagonist = blocks the human galanin receptor 3. 0.44% of 360,000 active. AID 651719. inhibition, % at 3 µM. HEK293 GalR3-CNG cAMP membrane potential fluorescence; galR3 body fused to GalR1 C-terminus;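 active = inhibition above the screen-wide average plus 3 SD, cut at about 13% in these data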;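 also: forskolin and galanin both at EC90 stimulate the cells; cAMP rise reported by CNG channel membrane potential dye signal; 0% = forskolin plus galanin with DMSO and 100% = forskolin alone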
Target sequence (O60755 1-299 limits assumed): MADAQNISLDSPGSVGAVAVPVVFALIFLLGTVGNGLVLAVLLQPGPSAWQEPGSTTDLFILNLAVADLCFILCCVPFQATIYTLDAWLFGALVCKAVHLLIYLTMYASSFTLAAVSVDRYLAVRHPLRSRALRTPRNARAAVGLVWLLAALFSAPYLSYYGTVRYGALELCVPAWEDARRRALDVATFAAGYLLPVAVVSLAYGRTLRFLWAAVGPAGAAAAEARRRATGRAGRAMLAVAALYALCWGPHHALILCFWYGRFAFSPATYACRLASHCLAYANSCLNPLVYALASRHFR
NR2E3 ag-2 = human photoreceptor-specific nuclear receptor agonism | AID 602229 | Q9Y5X4 | CHO-S Gal4-NCOR/VP16-NR2E3 two-hybrid, luciferase | 0.35% of 360,000 active | inhibition of corepressor binding, % at 3.98 µM;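 active = inhibition above the mean of all tested compounds plus 3 SD, cut at about 70% in these data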;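 also: 0% = DMSO with NR2E3 transfected cells and 100% = cells lacking NR2E3 construct; higher means lower luciferase signal from less NR2E3 corepressor binding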
NR1D1 mod conf = confirmation of modulators of human Rev-erb alpha DNA binding; shares compounds with Rev-erbA mod; Rev-erb alpha FITC-DNA binding, fluorescence polarization, 90 min; activation, % at 25 µM; 61% of 3,000 active; AID 1259319;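 active = activation at or above a set limit, or at least 3 SD above the negative control mean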;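 also: 0% = 35 nM protein with DMSO and 100% = 750 nM protein high control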
RORg DNA counter = RORgamma DNA-binding activity, dose-response counter-screen | shares compounds with Rev-erbA mod | purified RORgamma protein-FITC-DNA binding, fluorescence polarization | IC50, µM | 8% of 910 active | AID 1259320;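 active = Compounds whose fitted half-maximal concentration for disrupting protein-DNA binding is below 10 micromolar; the record names Rev-erb in its text, so the target is in doubt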
An asterisk follows results filed as active; i = inactive; . = no result shown. An excerpt weighted towards active compounds, which were near 1.8% of everything screened.

SMILES	PG9 binder	NR2E3 ag-1	Rev-erbA mod	GalR3 antagonist	NR2E3 ag-2	NR1D1 mod conf	others
COc1ccc(-c2nc3ccc(Br)cn3c2Cc2cccc(F)c2)cc1OC	4	.	18*	-5	-6	3
CC(=O)c1sc2c(c1OC(=O)c1ccc(Cl)cc1Cl)c(=O)n(-c1ccccc1)c(=S)n2-c1ccccc1	7	8	3	-12	-38	.
CCOC(=O)c1cc(-c2cc(OC)c(OC)c(OC)c2)nc2c1c(=O)[nH]c(=O)n2Cc1ccccc1	0	1	23*	-5	-8	9
N#Cc1cc2c(nc1SCc1ccncc1)CCC2	-4	4	-4	-3	-192	.
O=C(CSc1nnnn1-c1ccccc1)Nc1ccc(Cl)cc1	0	0	1	-4	-19	.
COC(=O)C1CN(C2CCCC2)CCS(=O)(=O)N1Cc1ccc(C)cc1 (stereo unspecified)	.	.	3	.	.	.
CC1(C(=O)Nc2cccc(C#N)c2)CCN1C(=O)CCc1ccccc1 (stereo unspecified)	-1	.	6	-2	34	.
CCc1ccc(-c2cc(C(F)(F)F)n3nc(C(=O)Nc4cnn(Cc5ccccc5C)c4)cc3n2)s1	0	0	37*	-5	-11	13
CC[C@@]1(c2ccc(C)cc2)C(=O)N(C(=O)OC)N1C(=O)OC	.	.	-4	.	.	.
O=C(Nc1ccon1)c1sc2cc(Cl)ccc2c1Cl	-2	-13	25*	-2	8	15
Cc1nc(NC(=O)c2ccc(Cl)cc2)sc1Cc1ccc2c(c1)OCO2	1	-1	30*	-7	-47	6
Cn1c(=O)c2c(SCC(=O)Nc3ccccc3F)nc(-c3ccccc3F)nc2n(C)c1=O	-1	0	26*	-1	-2	3
CCN(CC)c1ccc(NC(=O)c2ccc3c(c2)OCO3)cc1	-11	-6	16*	-8	-131	1
CCCCC(=O)N=c1sc2c(OC)ccc(OC)c2n1C	-1	3	23*	-6	-11	8
CC(C(=O)N1CCc2ccccc21)N1CCN(S(=O)(=O)c2ccc(C(F)(F)F)cc2)CC1 (stereo unspecified)	0	0	17*	-6	-8	-3
O=C(CCn1c(=S)[nH]c2cc3c(cc2c1=O)OCO3)NCc1ccccc1Cl	0	3	3	-7	-10	.
COc1cc(C(=O)NC2CCCCN(Cc3cccc(Cl)c3)C2=O)cc(OC)c1OC (stereo unspecified)	.	.	-4	.	.	.
CSc1ccc(-c2nc(CSCC(=O)NCCCN3CCCC3=O)c(C)o2)cc1	-1	1	-1	-7	32	.
O=C(NC1CCCCN(Cc2cccc(Cl)c2)C1=O)c1c(F)cccc1F (stereo unspecified)	.	.	4	.	.	.
Cc1cccc(C(=O)Nc2ccc(N3CCN(c4ccc(C(F)(F)F)cn4)CC3)nc2)c1	0	6	65*	5	-27	-4
CC(=O)c1sc(NC(=O)c2cccc(N3C(=O)CCC3=O)c2)nc1-c1ccccc1	1	2	43*	-5	-3	28*
CCOc1ccc(C2C(C(=O)c3ccco3)=C(O)C(=O)N2Cc2cccnc2)cc1OC (stereo unspecified)	1	3	-1	0	-25	.
O=C(Nc1ccncc1)c1sc2ccccc2c1Cl	1	3	1	7	-56	.
Cc1cccn2c(=O)c3cc(C(=O)O)n(C)c3nc12	1	0	-5	-9	16	.
O=C(Nc1ccc2nn(-c3ccccc3)nc2c1)c1ccc2c(c1)OCO2	-19	-13	23*	-1	2	28*
SMILES	PG9 binder	NR2E3 ag-1	Rev-erbA mod	GalR3 antagonist	NR2E3 ag-2	NR1D1 mod conf	others
COC(=O)c1ccc(Cn2ccc3ccc(-c4ccc5ccn(C(=O)c6ccc(C)cc6)c5c4)cc32)cc1	.	.	50*	.	.	62*	RORg DNA counter=1.4*
O=C(Nc1nc2ncccn2c1-c1ccc(F)c(F)c1)c1ccccc1	.	.	-6	.	.	.
N#CCC[C@@H]1CC[C@]2(CCCN(C(=O)c3ccc4ccccc4n3)C2)O1	.	.	4	.	.	.
Cc1ccc(S(=O)(=O)Nc2ccccc2O)cc1	-1	.	7	-3	.	.
COC(=O)Cn1c(=NC(=O)CCS(=O)(=O)c2ccccc2)sc2c(OC)ccc(OC)c21	-1	4	82*	-3	-18	39*	RORg DNA counter=>40
O=C(O)c1ccccc1NS(=O)(=O)c1cccc(C(F)(F)F)c1	0	3	-2	-5	13	.
COc1ccc(Cn2ccc3ccc(-c4ccc5ccn(C(=O)c6ccc(C)cc6)c5c4)cc32)cc1	.	.	37*	.	.	45*	RORg DNA counter=>40
Cc1cc(=O)oc2cc(OCC3CC(c4ccc(Br)cc4)=NO3)ccc12 (stereo unspecified)	1	1	55*	-2	-12	46*	RORg DNA counter=2.1*
O=c1c2ccccc2n2c(-c3ccc(F)cc3)nnc2n1Cc1ccccc1	-1	3	24*	-5	-5	35*	RORg DNA counter=>40
COc1ccccc1-c1nc(SCC(=O)N(C)c2ccccc2)c2c(=O)n(C)c(=O)n(C)c2n1	0	4	81*	-2	2	46*	RORg DNA counter=>40
COc1cc(OC)cc(-c2oc(=O)c3cc(OC)c(OC)cc3c2C#CCCCO)c1	-2	9	32*	-3	10	-4
Cc1nn(-c2ccc(Cl)cc2)c2sc(C(=O)c3c(N)n(C)c(=O)n(C)c3=O)cc12	1	-1	31*	-2	-6	38*	RORg DNA counter=>40
COc1ccccc1C(=O)Nc1nnc(S(=O)(=O)N2CCN(c3ccc(F)cc3)CC2)s1	-1	2	18*	-8	-25	2
CCOC(=O)C1CCN(c2ncnc3c2[nH]c2cccc(OC)c23)CC1	-1	-1	1	-4	15	.
O=C(NC(=O)N1CCN(c2ccccc2)CC1)c1ccc(Cl)cc1	-3	-4	0	-6	-39	.
Cc1ccc(C(=O)/C=C/c2c[nH]c3ccccc23)cc1	-3	3	8	-8	-61	.
CCCC[C@H]1C2CC(OC(=O)Nc3cccc(C(F)(F)F)c3)C(C2)[C@H]2CCCCN21 (stereo partly specified)	.	.	9	.	.	.
CCN(Cc1cn(Cc2ccccc2)nn1)S(=O)(=O)c1ccccc1Br	.	.	-2	.	.	.
N#Cc1c(-c2ccccc2)cc(C2CC2)nc1SCC(=O)O	0	-5	-7	-4	-12	.
Cc1ccccc1C(=O)NC1CCCCN(C(C)C)C1=O (stereo unspecified)	.	.	2	.	.	.
Cc1cc(O)c2c(CN3CCN(Cc4ccccc4)CC3)cc(=O)oc2c1	-3	1	-2	-10	9	.
CC1(C)Cc2c(sc(NC(=O)COc3ccc(Cl)cc3)c2C(N)=O)C(C)(C)N1	0	2	16*	-3	3	-1
